This note sets out measurements from ChEMBL document CHEMBL3272224, “Synthesis and hypotensive activity of N-alkyl-N"-cyano-N'-pyridylguanidines” (J Med Chem, 1978).

The source made the active and inactive calls. No cut-off for these calls is given here. Where only a bound is given, the exact number is not on record here.

Data set [1] has as its system Rattus norvegicus. The data set can be described thus: Hypotensive activity in spontaneously hypertensive Wistar-Okamoto rat assessed as maximum change in mean blood pressure at 2.5 mg/kg, po relative to control. Type of data set: functional. The essentials:
(§1)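 Spontaneously hypertensive Wistar-Okamoto rats, five per dose, received compound orally, dissolved or suspended in 0.5% carboxymethylcellulose. Blood pressure was measured indirectly by tail cuff in restrained conscious rats before dosing and at 2, 4, 6, 8, 12 and 24 h. Maximum change was measured after a single administration and given as mean ± error.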

Data set [2] has as its system Canis familiaris. The data set can be described thus: Hypotensive activity in conscious renal hypertensive dog assessed as maximum change in mean blood pressure at 10 mg/kg, po measured for 8 hrs relative to control. The class given is functional, Canis lupus familiaris. The essentials:
(§2)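 Renal hypertensive dogs, conscious, dosed orally in soft gelatin capsules, three dogs per dose. Mean blood pressure was taken indirectly with an Arteriosonde, standing animals in a semi-insonorized room, just before dosing and then hourly for 8 h. Maximum change was measured after a single administration and given as mean ± error.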

In data set [3] the test system is Rattus norvegicus. The data set can be described thus: Hypotensive activity in spontaneously hypertensive Wistar-Okamoto rat assessed as time required for persistence of hypotensive effect at 10 mg/kg, po. The class given is functional. The method, boiled down: (§3)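 SHR (Wistar-Okamoto), five per dose, were given an oral dose in 0.5% carboxymethylcellulose. Indirect cuff pressure in restrained conscious rats was read before dosing and at 2, 4, 6, 8, 12 and 24 h. Duration (h) was scored while pressure remained 15 mmHg or more below the initial reading.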

The test system of data set [4] is Canis familiaris. The data set can be described thus: Hypotensive activity in conscious renal hypertensive dog assessed as maximum change in mean blood pressure at 5 mg/kg, po measured for 8 hrs relative to control. Type of data set: functional, Canis lupus familiaris. The essentials:
as §2

For data set [5], the system named is Canis familiaris. The data set can be described thus: Hypotensive activity in conscious renal hypertensive dog assessed as maximum change in mean blood pressure at 2.5 mg/kg, po measured for 8 hrs relative to control. The class given is functional, Canis lupus familiaris. The method, boiled down:
as §2

A short description of data set [6]: Toxicity in po dosed Sprague-Dawley rat assessed as mortality after 7 days. The class given is organism-based. As to conditions: in vivo.
Data set [7] concerns Rattus norvegicus. The data set can be described thus: Hypotensive activity in spontaneously hypertensive Wistar-Okamoto rat assessed as maximum change in mean blood pressure at 5 mg/kg, po relative to control. Type of data set: functional. The method, boiled down:
as §1

Data set [8] concerns Rattus norvegicus. The data set can be described thus: Hypotensive activity in spontaneously hypertensive Wistar-Okamoto rat assessed as maximum change in mean blood pressure at 10 mg/kg, po relative to control. Type of data set: functional. The method, boiled down: as §1
Data set [9] has as its system Canis familiaris. The data set can be described thus: Hypotensive activity in conscious renal hypertensive dog assessed as time required for persistence of hypotensive effect at 5 mg/kg, po measured for 8 hrs. Type of data set: functional, Canis lupus familiaris. The essentials: (§4)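 Conscious renal hypertensive dogs received single oral doses in soft gelatin capsules, three per dose. Indirect standing blood pressure was read before dosing and hourly to 8 h. Duration (h) was the time the pressure stayed 15 mmHg or more below the initial value, which was taken as persistence of the hypotensive effect.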

The test system of data set [10] is Canis familiaris. The data set can be described thus: Hypotensive activity in conscious renal hypertensive dog assessed as time required for persistence of hypotensive effect at 2.5 mg/kg, po measured for 8 hrs. Type of data set: functional, Canis lupus familiaris. The essentials: as §4
In data set [11] the test system is Canis familiaris. The data set can be described thus: Hypotensive activity in conscious renal hypertensive dog assessed as time required for persistence of hypotensive effect at 10 mg/kg, po measured for 8 hrs. The class given is functional, Canis lupus familiaris. The method, boiled down:
as §4

Data set [12] relates to Rattus norvegicus. The data set can be described thus: Hypotensive activity in spontaneously hypertensive Wistar-Okamoto rat assessed as time required for persistence of hypotensive effect at 2.5 mg/kg, po. Type of data set: functional. The method, boiled down: as §3
Data set [13] deals with Rattus norvegicus. The data set can be described thus: Hypotensive activity in spontaneously hypertensive Wistar-Okamoto rat assessed as time required for persistence of hypotensive effect at 5 mg/kg, po. Type of data set: functional. The essentials:
as §3

The subject of data set [14] is Rattus norvegicus. The data set can be described thus: Hypotensive activity in spontaneously hypertensive Wistar-Okamoto rat assessed as maximum change in mean blood pressure at 0.25 mg/kg, po relative to control. The class given is functional. The method, boiled down:
as §1

The species entered for data set [15] is Rattus norvegicus. The data set can be described thus: Toxicity in rat assessed as effect on contraction of nictitating membranes by preganglionic stimulation. The class given is organism-based, Nictitating membrane. As to conditions: in vivo.
The subject of data set [16] is Rattus norvegicus. The data set can be described thus: Hypotensive activity in spontaneously hypertensive Wistar-Okamoto rat assessed as time required for persistence of hypotensive effect at 0.5 mg/kg, po. The class given is functional. The essentials:
as §3

Data set [17] concerns Canis familiaris. The data set can be described thus: Hypotensive activity in conscious renal hypertensive dog assessed as maximum change in mean blood pressure at 0.5 mg/kg, po measured for 8 hrs relative to control. The class given is functional, Canis lupus familiaris. The essentials:
as §2

In data set [18] the test system is Rattus norvegicus. The data set can be described thus: Hypotensive activity in po dosed spontaneously hypertensive Wistar-Okamoto rat relative to hydralazine. The class given is functional.
Data set [19] concerns Canis familiaris. The data set can be described thus: Hypotensive activity in conscious renal hypertensive dog assessed as maximum change in mean blood pressure at 2 mg/kg, po measured for 8 hrs relative to control. The class given is functional, Canis lupus familiaris. The essentials:
as §2

Data set [20] is described as follows: Toxicity in po dosed mouse assessed as mortality after 7 days. As to conditions: in vivo.
For data set [21], the species on record is Felis catus. The data set can be described thus: Hypotensive activity in decerebrated cat. Type of data set: functional, organism-based.
For data set [22], the system named is Rattus norvegicus. The data set can be described thus: Hypotensive activity in po dosed spontaneously hypertensive Wistar-Okamoto rat assessed as dose required to cause 30 mmHg fall of blood pressure administered for 5 days. Type of data set: functional. As to conditions: 120 h, read-out: MED.
In data set [23] the test system is Canis familiaris. The data set can be described thus: Hypotensive activity in conscious renal hypertensive dog assessed as time required for persistence of hypotensive effect at 2 mg/kg, po measured for 8 hrs. The class given is functional, Canis lupus familiaris. The essentials: as §4
Data set [24] concerns Canis familiaris. The data set can be described thus: Hypotensive activity in conscious renal hypertensive dog assessed as time required for persistence of hypotensive effect at 0.5 mg/kg, po measured for 8 hrs. Type of data set: functional, Canis lupus familiaris. The method, boiled down:
as §4

Data set [25] deals with Rattus norvegicus. The data set can be described thus: Hypotensive activity in spontaneously hypertensive Wistar-Okamoto rat assessed as time required for persistence of hypotensive effect at 0.1 mg/kg, po. The class given is functional. The essentials: as §3
The subject of data set [26] is Rattus norvegicus. The data set can be described thus: Hypotensive activity in spontaneously hypertensive Wistar-Okamoto rat assessed as maximum change in mean blood pressure at 0.1 mg/kg, po relative to control. Type of data set: functional. The essentials: as §1
The subject of data set [27] is Rattus norvegicus. The data set can be described thus: Hypotensive activity in spontaneously hypertensive Wistar-Okamoto rat assessed as maximum change in mean blood pressure at 0.5 mg/kg, po relative to control. Type of data set: functional. The essentials: as §1
The test system of data set [28] is Rattus norvegicus. The data set can be described thus: Hypotensive activity in spontaneously hypertensive Wistar-Okamoto rat assessed as time required for persistence of hypotensive effect at 0.25 mg/kg, po. The class given is functional. The essentials: as §3
Data set [29] concerns Rattus norvegicus. The data set can be described thus: Toxicity in rat assessed as change in cardiac noradrenaline level at 1 mg/kg for 5 days. The class given is organism-based, Heart. Further details: dose 1 mg/kg. The settings on record: in vivo, 120 h. The method, boiled down:
(§5)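 Rats were given single or repeated (5 days) administration, and cardiac noradrenaline levels were measured.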

Data set [30] concerns Canis familiaris. The data set can be described thus: Hypotensive activity in conscious renal hypertensive dog assessed as maximum change in mean blood pressure at 0.25 mg/kg, po measured for 8 hrs relative to control. Type of data set: functional, Canis lupus familiaris. The method, boiled down: as §2
Data set [31] has as its system Canis familiaris. The data set can be described thus: Hypotensive activity in conscious renal hypertensive dog assessed as time required for persistence of hypotensive effect at 1 mg/kg, po measured for 8 hrs. The class given is functional, Canis lupus familiaris. The method, boiled down:
as §4

Data set [32] deals with Canis familiaris. The data set can be described thus: Hypotensive activity in conscious renal hypertensive dog assessed as maximum change in mean blood pressure at 1 mg/kg, po measured for 8 hrs relative to control. The class given is functional, Canis lupus familiaris. The method, boiled down:
as §2

For data set [33], the system named is Canis familiaris. The data set can be described thus: Hypotensive activity in conscious renal hypertensive dog assessed as time required for persistence of hypotensive effect at 0.25 mg/kg, po measured for 8 hrs. Type of data set: functional, Canis lupus familiaris. The essentials:
as §4

The subject of data set [34] is Rattus norvegicus. The data set can be described thus: Hypotensive activity in spontaneously hypertensive Wistar-Okamoto rat assessed as maximum change in mean blood pressure at 1 mg/kg, po relative to control. Type of data set: functional. The essentials:
as §1

The test system of data set [35] is Rattus norvegicus. The data set can be described thus: Hypotensive activity in spontaneously hypertensive Wistar-Okamoto rat assessed as time required for persistence of hypotensive effect at 1 mg/kg, po. The class given is functional. The method, boiled down:
as §3

The test system of data set [36] is Rattus norvegicus. The data set can be described thus: Toxicity in rat assessed as change in cardiac noradrenaline level at 1 mg/kg. The class given is organism-based, Heart. Further details: dose 1 mg/kg. The settings on record: in vivo. The essentials: as §5

As usually defined, the LD50 is the dose at which mortality reaches 50%.

In the case of `CCC(C)(C)/N=C(/S)Nc1cccnc1`, the Activity in data set [1] was -35 mmHg; in data set [2], -43 mmHg; in [4] it was -28 mmHg; in data set [5] it was -14 mmHg; in data set [7], -47 mmHg; in data set [8], -69 mmHg. Besides, the Time was >4 h in data set [3]; 2 h in [9]; 2 h in [10]; 4 h in data set [11]; 2 h in data set [12]; 2 h in data set [13]. Also, the LD50 at 168 h in data set [6] was 460 mg/kg.

Regarding `CC(=O)N(/C(=N\C#N)Nc1cccnc1)C(C)(C)C.O`, the Activity in [14] was -64 mmHg; in data set [15] it was “Non-toxic”; in data set [17] it was -22 mmHg; in [19] it was -75 mmHg; in data set [26] it was -30 mmHg; in data set [27], -86 mmHg. The Time in data set [16] is >8 h; in [23], 8 h; in [24], 2 h; in data set [25] it was 4 h; in data set [28], 4 h. Further, the “fold change (FC)” value in data set [18] was 2. In addition, the results for the 50% lethal dose (LD50) at 168 h in data set [6] and in data set [20] were 615 mg/kg and > 1000 mg/kg, respectively. Further, the outcome in [21] was Active. Moreover, the minimal effective dose in [22] was determined as 0.1 mg/kg.

Regarding `CC(N/C(=N\C#N)Nc1ccncc1)C(C)(C)C` (stereo unspecified) [PINACIDIL ANHYDROUS], the Activity is reported as -79 mmHg in data set [1]; “Non-toxic” in data set [29]; “Non-toxic” in data set [15]; -26 mmHg in data set [30]; -43 mmHg in [17]; -67 mmHg in data set [32]. The Activity in [34] was -68 mmHg; in [36] it was “Non-toxic”; in data set [27] it was -34 mmHg. For the same molecule, the Time in [16] is 8 h; in data set [31], >8 h; in data set [33], 4 h; in [24], 6 h; in data set [35], >12 h; in data set [12], >12 h. For the same molecule, the result in data set [21] was Active. Besides, the minimal effective dose in data set [22] was 0.5 mg/kg.
